Columns and labels:
[1] = AUC (0 to infinity) in C57Bl6 mouse at 100 mg/kg, po administered as single dose; assay type: ADME, organism-based; set-up: dose 100 mg/kg, time infinity, route oral; conditions: in vivo
How it was run: (§1)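 C57Bl/6 mice were given single intravenous or oral doses (oral at 10 and 100 mg/kg). Plasma PK parameters were CL, AUC0-inf, t1/2, Cmax and %F.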

[2] = Oral bioavailability in dog at 150 mg/kg administered as single dose; assay type: ADME, organism-based, Canis lupus familiaris; conditions: in vivo
[3] = Permeability across basolateral to apical side in human Caco2 cells; assay type: ADME, cell-based; conditions: Caco-2, read-out: permeability
[4] = Oral bioavailability in Sprague-Dawley rat at 50 mg/kg administered as single dose; assay type: ADME, organism-based; conditions: in vivo
How it was run: (§2)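 Sprague-Dawley rats each received one dose of drug, either iv across 10-50 mg/kg or orally at 10, 25 and 50 mg/kg. Plasma pharmacokinetics covered CL, AUC0-inf, t1/2, Cmax and Tmax. Oral bioavailability (%F) was obtained from the oral and iv exposures.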

[5] = Toxicity in rat administered twice daily for 28 days with 2 week recovery; conditions: in vivo
How it was run: (§3)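 Rats and dogs underwent 28-day repeat-dose studies with twice-daily dosing, followed by a 2-week recovery period. The NOAEL (mg/kg/dose BID) was established, and the matching systemic exposure was reported as AUC0-inf.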

[6] = AUC (0 to infinity) in Sprague-Dawley rat at 10 mg/kg, iv administered as single dose; assay type: ADME, organism-based; set-up: dose 10 mg/kg, time infinity, route intravenous; conditions: in vivo
How it was run: (§4)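 Sprague-Dawley rats were given single doses, intravenous at 10–50 mg/kg or oral at 10, 25 and 50 mg/kg. Plasma PK parameters were CL, AUC0-inf, t1/2, Cmax and %F.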

[7] = Toxicity in dog administered twice daily for 28 days with 2 week recovery; set-up: species or system Canis lupus familiaris; conditions: in vivo; how it was run: as §3
[8] = Clearance in C57Bl6 mouse at 10 mg/kg, iv administered as single dose; assay type: ADME, organism-based; conditions: in vivo; how it was run: as §1
[9] = Oral bioavailability in C57Bl6 mouse at 10 mg/kg administered as single dose; assay type: ADME, organism-based; conditions: in vivo
How it was run: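 C57Bl/6 mice received a single oral dose of 10 or 100 mg/kg, with iv dosing run for comparison. Plasma AUC0-inf, t1/2, Cmax and oral bioavailability (%F) were determined.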

[10] = AUC (0 to infinity) in dog at 5 mg/kg, po administered as single dose; assay type: ADME, organism-based, Canis lupus familiaris; set-up: dose 5 mg/kg, time infinity, route oral; conditions: in vivo
How it was run: (§5)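 Dogs were given single intravenous doses, or oral doses from 5 to 50 mg/kg. Plasma PK parameters were CL, AUC0-inf, t1/2, Cmax and %F.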

[11] = Half life in Sprague-Dawley rat at 10 mg/kg, iv administered as single dose; assay type: ADME, organism-based; conditions: in vivo; how it was run: as §4
[12] = AUC (0 to infinity) in C57Bl6 mouse at 10 mg/kg, iv administered as single dose; assay type: ADME, organism-based; set-up: dose 10 mg/kg, time infinity, route intravenous; conditions: in vivo; how it was run: as §1
[13] = Stability in human microsomes assessed as parent compound remaining after 90 mins in presence of phase 1 and 2 metabolic cofactors; assay type: ADME, Microsome; conditions: read-out: Stability
[14] = Clearance in dog at 3 mg/kg, iv administered as single dose; assay type: ADME, organism-based, Canis lupus familiaris; conditions: in vivo; how it was run: as §5
[15] = Clearance in C57Bl6 mouse at 50 mg/kg, iv administered as single dose; assay type: ADME, organism-based; conditions: in vivo; how it was run: as §1
[16] = Cmax in dog at 5 mg/kg, po administered as single dose; assay type: ADME, organism-based, Canis lupus familiaris; set-up: dose 5 mg/kg, route oral; conditions: in vivo; how it was run: as §5
[17] = Aqueous solubility of the compound at pH 6.5; assay type: physicochemical
[18] = AUC (0 to infinity) in C57Bl6 mouse at 10 mg/kg, po administered as single dose; assay type: ADME, organism-based; set-up: dose 10 mg/kg, time infinity, route oral; conditions: in vivo; how it was run: as §1
[19] = Oral bioavailability in Sprague-Dawley rat at 25 mg/kg administered as single dose; assay type: ADME, organism-based; conditions: in vivo; how it was run: as §2
[20] = Clearance in Sprague-Dawley rat at 25 mg/kg, iv administered as single dose; assay type: ADME, organism-based; conditions: in vivo; how it was run: as §4
[21] = Half life in C57Bl6 mouse at 10 mg/kg, po administered as single dose; assay type: ADME, organism-based; conditions: in vivo; how it was run: as §1
[22] = Half life in dog at 3 mg/kg, iv administered as single dose; assay type: ADME, organism-based, Canis lupus familiaris; conditions: in vivo
How it was run: (§6)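 Dogs were dosed once, by iv injection or orally, with oral doses spanning 5 to 50 mg/kg. Plasma pharmacokinetic parameters were derived: CL, AUC0-inf, t1/2, Cmax and %F.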

[23] = Clearance in Sprague-Dawley rat at 10 mg/kg, iv administered as single dose; assay type: ADME, organism-based; conditions: in vivo; how it was run: as §4
[24] = Drug uptake in C57Bl6 mouse plasma at 50 mg/kg, po administered as single dose measured at 1 hr post-dose; assay type: ADME, organism-based; conditions: in vivo
How it was run: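 C57Bl/6 mice received a single oral dose of 50 mg/kg. Drug levels were compared in plasma and other organs over time after dosing.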

[25] = AUC (0 to infinity) in Sprague-Dawley rat at 50 mg/kg, po administered as single dose; assay type: ADME, organism-based; set-up: dose 50 mg/kg, route oral, time infinity; conditions: in vivo; how it was run: as §4
[26] = Half life in C57Bl6 mouse at 10 mg/kg, iv administered as single dose; assay type: ADME, organism-based; conditions: in vivo; how it was run: as §1
[27] = Tmax in Sprague-Dawley rat at 10 to 50 mg/kg, po administered as single dose; assay type: ADME, organism-based; conditions: in vivo; how it was run: as §2
[28] = Clearance in Sprague-Dawley rat at 50 mg/kg, iv administered as single dose; assay type: ADME, organism-based; conditions: in vivo; how it was run: as §4
[29] = Cmax in C57Bl6 mouse at 100 mg/kg, po administered as single dose; assay type: ADME, organism-based; set-up: dose 100 mg/kg, route oral; conditions: in vivo; how it was run: as §1
[30] = Oral bioavailability in dog at 5 mg/kg administered as single dose; assay type: ADME, organism-based, Canis lupus familiaris; conditions: in vivo; how it was run: as §6
[31] = Stability in rat microsomes assessed as parent compound remaining after 90 mins in presence of phase 1 and 2 metabolic cofactors; assay type: ADME, Microsome; conditions: read-out: Stability
[32] = Half life in Sprague-Dawley rat at 25 mg/kg, po administered as single dose; assay type: ADME, organism-based; conditions: in vivo; how it was run: as §2
[33] = Aqueous solubility of the compound at pH 7.4; assay type: physicochemical
[34] = Half life in Sprague-Dawley rat at 50 mg/kg, po administered as single dose; assay type: ADME, organism-based; conditions: in vivo; how it was run: as §2
[35] = Half life in Sprague-Dawley rat at 25 mg/kg, iv administered as single dose; assay type: ADME, organism-based; conditions: in vivo; how it was run: as §2
[36] = Cmax in Sprague-Dawley rat at 10 mg/kg, po administered as single dose; assay type: ADME, organism-based; set-up: dose 10 mg/kg, route oral; conditions: in vivo; how it was run: as §4

## O[C@H](C[C@H]1c2c(F)cccc2-c2cncn21)[C@H]1CC[C@H](O)CC1 [NAVOXIMOD]
[1]
  AUC(0-inf): 60200 ng·h/mL
[2]
  bioavailability: 71.8%
[3]
  Papp B→A: 35 ×10⁻⁶ cm/s
[4]
  bioavailability: 44.1%
[5]
  NOAEL at 28 days: 250 mg/kg
[6]
  AUC(0-inf): 3930 ng·h/mL
[7]
  NOAEL at 28 days: 200 mg/kg
[8]
  clearance: 27.5 mL/min/kg
[9]
  bioavailability: 69%
[10]
  AUC(0-inf): 207 ng·h/mL
[11]
  half-life: 1.44 h
[12]
  AUC(0-inf): 6130 ng·h/mL
[13]
  remaining at […]: > 85%
[14]
  clearance: 56.1 mL/min/kg
[15]
  clearance: 25 mL/min/kg
[16]
  Cmax: 132 ng/mL
[17]
  solubility: > 200 µM
[18]
  AUC(0-inf): 3780 ng·h/mL
[19]
  bioavailability: 60.4%
[20]
  clearance: 32 mL/min/kg
[21]
  half-life: 1.2 h
[22]
  half-life: 1.6 h
[23]
  clearance: 44.6 mL/min/kg
[24]
  Drug uptake: Active
[25]
  AUC(0-inf): 15400 ng·h/mL
[26]
  half-life: 3.9 h
[27]
  Tmax: 0.5 h
[28]
  clearance: 23.2 mL/min/kg
[29]
  Cmax: 14200 ng/mL
[30]
  bioavailability: 13.7%
[31]
  remaining at […]: > 85%
[32]
  half-life: 1.15 h
[33]
  solubility: > 200 µM
[34]
  half-life: 1.06 h
[35]
  half-life: 1.25 h
[36]
  Cmax: 1560 ng/mL

— ChEMBL document CHEMBL4364294 (J Med Chem, 2019)
